Experimental data published in ChEMBL document CHEMBL1153063 (Bioorg Med Chem Lett, 2009).

Experiments:
[1] = molecular target: Neuronal acetylcholine receptor subunit alpha-7 (Rattus norvegicus) (UniProt Q05941); assay: Agonist activity at rat alpha7 nAChR expressed in Xenopus oocytes at 32 uM by two-electrode voltage clamp technique relative to nicotine; format: functional, cell-based; details: Oocyte
How it was run: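 Rat alpha7 nAChR cRNA (10–50 ng) injected into Xenopus oocytes defolliculated with collagenase (1.3 mg/mL, 3 h); oocytes kept in Barth's saline up to 2 weeks. Test compounds applied at 32 µM.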

[2] = molecular target: Neuronal acetylcholine receptor subunit alpha-7 (Rattus norvegicus, UniProt Q05941); assay: Displacement of [125I]BTX from rat alpha7 nAChR expressed in rat GH4C1 cells; format: cell-based, GH4-C1
Neuronal acetylcholine receptor subunit alpha-7, sequence (Q05941 whole entry): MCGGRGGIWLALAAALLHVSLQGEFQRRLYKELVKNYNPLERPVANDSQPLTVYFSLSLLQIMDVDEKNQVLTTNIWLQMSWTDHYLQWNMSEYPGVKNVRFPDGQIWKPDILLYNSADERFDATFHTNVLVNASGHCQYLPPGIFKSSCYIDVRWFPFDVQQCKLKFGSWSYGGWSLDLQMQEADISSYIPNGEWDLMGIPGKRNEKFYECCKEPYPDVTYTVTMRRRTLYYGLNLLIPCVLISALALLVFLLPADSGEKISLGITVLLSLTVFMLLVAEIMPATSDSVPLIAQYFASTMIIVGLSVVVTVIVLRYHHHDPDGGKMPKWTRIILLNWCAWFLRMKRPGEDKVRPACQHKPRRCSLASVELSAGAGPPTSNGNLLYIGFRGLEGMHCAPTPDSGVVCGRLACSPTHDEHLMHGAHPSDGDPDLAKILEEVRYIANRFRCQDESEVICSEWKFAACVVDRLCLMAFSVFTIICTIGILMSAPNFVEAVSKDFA
How it was run: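 GH₄C₁ cell binding with [¹²⁵I]-BTX; six-point dose–response curve in triplicate, values averaged.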

[3] = molecular target: Neuronal acetylcholine receptor; alpha4/beta2 (Rattus norvegicus, UniProt P09483+P12390); assay: Displacement of L-[3H]Nicotine from alpha4beta2 nAChR in rat brain homogenate by rapid filtration method; format: tissue-based
Neuronal acetylcholine receptor; alpha4/beta2, sequence (P09483 whole entry): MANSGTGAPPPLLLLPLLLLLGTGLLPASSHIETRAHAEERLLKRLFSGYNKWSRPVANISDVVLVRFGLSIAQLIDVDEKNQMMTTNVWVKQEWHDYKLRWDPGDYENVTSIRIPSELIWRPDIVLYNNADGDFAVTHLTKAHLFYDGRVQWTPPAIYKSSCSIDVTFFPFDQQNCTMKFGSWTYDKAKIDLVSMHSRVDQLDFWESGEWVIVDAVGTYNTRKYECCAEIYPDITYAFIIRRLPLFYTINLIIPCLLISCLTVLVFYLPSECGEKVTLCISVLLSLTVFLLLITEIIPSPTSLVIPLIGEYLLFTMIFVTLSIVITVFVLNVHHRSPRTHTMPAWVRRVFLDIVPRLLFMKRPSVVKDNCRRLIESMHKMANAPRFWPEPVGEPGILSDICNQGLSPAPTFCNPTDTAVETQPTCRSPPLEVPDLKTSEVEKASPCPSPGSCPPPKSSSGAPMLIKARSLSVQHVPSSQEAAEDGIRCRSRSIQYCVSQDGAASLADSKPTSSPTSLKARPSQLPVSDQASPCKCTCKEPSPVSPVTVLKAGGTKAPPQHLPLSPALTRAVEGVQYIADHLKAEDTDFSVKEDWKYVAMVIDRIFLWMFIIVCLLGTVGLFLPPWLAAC
Neuronal acetylcholine receptor; alpha4/beta2, sequence (P12390 whole entry): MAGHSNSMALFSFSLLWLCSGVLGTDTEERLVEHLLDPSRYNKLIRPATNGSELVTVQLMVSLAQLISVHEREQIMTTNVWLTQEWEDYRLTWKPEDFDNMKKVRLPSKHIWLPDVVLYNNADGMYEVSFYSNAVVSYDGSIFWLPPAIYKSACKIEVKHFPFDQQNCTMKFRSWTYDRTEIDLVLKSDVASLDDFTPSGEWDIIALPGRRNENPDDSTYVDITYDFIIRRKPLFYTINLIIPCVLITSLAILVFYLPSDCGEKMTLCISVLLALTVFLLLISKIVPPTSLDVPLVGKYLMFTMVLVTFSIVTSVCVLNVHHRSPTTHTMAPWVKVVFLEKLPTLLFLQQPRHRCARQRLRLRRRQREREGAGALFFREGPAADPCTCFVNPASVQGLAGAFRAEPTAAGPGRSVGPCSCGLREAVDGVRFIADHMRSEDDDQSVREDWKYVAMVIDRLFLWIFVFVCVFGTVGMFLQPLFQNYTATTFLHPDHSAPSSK

[4] = Drug concentration in Sprague-Dawley rat brain at 5 mg/kg, sc after 1 hr; format: ADME, organism-based; parameters: dose 5 mg/kg, route subcutaneous; details: read-out: Drug uptake
How it was run: (§1)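 Male Sprague-Dawley rats (n = 3) given 5 mg/kg s.c.; brain, plasma and CSF levels assessed 1 h post dose.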

[5] = Drug concentration in Sprague-Dawley rat CSF at 5 mg/kg, sc after 1 hr; format: ADME, organism-based, Cerebrospinal fluid; parameters: dose 5 mg/kg, route subcutaneous; details: read-out: Drug uptake; how it was run: as §1
hERG (KCNH2) = hERG (KCNH2) (Homo sapiens, UniProt Q12809); assay: Displacement of [3H]dofetilide from human ERG expressed in HEK293 cells at 10 uM; format: cell-based; details: HEK293 cells expressing human ERG, probe [3H]dofetilide
hERG (KCNH2), sequence (Q12809 whole entry): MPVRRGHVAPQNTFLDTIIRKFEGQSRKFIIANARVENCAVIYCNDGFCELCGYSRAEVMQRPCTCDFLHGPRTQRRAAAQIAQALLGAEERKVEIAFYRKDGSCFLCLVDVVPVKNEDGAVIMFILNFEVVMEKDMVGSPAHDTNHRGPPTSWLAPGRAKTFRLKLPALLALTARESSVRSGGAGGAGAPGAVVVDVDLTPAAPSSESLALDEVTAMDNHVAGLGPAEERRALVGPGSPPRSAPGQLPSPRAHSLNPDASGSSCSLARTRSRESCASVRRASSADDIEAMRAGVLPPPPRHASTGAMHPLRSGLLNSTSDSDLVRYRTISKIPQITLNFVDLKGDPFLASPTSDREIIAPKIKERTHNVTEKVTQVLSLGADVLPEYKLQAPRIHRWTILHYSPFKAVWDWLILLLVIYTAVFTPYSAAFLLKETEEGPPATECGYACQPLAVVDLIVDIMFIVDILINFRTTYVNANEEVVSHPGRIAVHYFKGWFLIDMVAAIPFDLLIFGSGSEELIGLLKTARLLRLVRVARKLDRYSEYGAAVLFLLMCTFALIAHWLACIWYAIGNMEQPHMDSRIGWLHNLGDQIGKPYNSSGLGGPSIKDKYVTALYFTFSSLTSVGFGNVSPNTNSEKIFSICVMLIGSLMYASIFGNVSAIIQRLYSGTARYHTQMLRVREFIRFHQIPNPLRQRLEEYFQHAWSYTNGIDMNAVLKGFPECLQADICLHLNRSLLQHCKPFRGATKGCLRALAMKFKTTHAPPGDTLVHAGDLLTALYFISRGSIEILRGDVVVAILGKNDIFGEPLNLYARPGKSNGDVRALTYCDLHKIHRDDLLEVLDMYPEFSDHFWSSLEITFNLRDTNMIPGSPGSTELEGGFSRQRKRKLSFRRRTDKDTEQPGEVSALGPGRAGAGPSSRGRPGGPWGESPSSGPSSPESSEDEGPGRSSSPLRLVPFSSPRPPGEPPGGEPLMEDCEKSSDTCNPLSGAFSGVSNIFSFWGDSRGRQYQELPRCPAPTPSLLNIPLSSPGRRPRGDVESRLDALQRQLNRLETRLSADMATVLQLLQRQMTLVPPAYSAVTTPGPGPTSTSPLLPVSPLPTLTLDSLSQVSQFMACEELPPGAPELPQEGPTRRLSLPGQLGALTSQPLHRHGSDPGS
How it was run: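 Binding of [³H]dofetilide to hERG stably expressed in HEK293 cells; reported as percent inhibition of binding.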

[6] = molecular target: T1, 5-hydroxytryptamine receptor 3A (Homo sapiens, UniProt P46098); assay: Displacement of [3H]LY278584 from human 5HT3 receptor expressed in HEK293 cells; format: cell-based
T1 sequence (P46098 whole entry): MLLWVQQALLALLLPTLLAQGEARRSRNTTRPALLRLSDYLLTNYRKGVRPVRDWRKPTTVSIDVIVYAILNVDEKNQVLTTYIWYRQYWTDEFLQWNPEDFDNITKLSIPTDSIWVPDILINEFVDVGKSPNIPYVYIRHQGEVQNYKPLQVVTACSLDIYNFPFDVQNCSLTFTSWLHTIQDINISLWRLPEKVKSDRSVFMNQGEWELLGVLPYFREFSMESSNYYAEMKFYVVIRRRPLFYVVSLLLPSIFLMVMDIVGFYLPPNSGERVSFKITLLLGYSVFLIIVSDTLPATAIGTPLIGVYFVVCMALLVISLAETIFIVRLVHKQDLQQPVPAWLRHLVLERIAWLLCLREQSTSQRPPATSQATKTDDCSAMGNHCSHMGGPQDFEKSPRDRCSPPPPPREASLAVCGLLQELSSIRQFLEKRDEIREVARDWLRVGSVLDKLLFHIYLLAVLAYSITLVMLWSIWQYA
How it was run: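 HEK293 cells expressing human 5-HT₃; [³H]-LY278584 binding, six-point dose–response curve in triplicate, values averaged.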

[7] = Octanol-aqueous buffer partition coefficient, log D at pH 7.4; format: physicochemical
[8] = molecular target: Neuronal acetylcholine receptor subunit alpha-3 (Homo sapiens, UniProt P32297); assay: Displacement of [3H]epibatidine from alpha3 nAChR in human IMR32 cells; format: cell-based, IMR-32
Neuronal acetylcholine receptor subunit alpha-3, sequence (P32297 whole entry): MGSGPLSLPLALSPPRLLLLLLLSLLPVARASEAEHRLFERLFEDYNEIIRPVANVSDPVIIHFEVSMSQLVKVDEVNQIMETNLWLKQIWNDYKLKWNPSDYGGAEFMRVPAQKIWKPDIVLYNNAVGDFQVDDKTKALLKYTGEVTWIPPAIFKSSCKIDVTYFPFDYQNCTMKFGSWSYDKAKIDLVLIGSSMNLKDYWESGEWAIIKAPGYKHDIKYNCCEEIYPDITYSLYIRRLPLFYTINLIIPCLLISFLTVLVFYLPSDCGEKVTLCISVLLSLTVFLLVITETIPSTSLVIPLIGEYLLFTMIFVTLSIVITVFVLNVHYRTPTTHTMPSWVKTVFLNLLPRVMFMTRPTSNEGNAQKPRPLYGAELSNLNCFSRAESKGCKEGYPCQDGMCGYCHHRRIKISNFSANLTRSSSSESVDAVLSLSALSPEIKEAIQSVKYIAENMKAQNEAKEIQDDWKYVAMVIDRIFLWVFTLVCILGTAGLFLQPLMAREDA
How it was run: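 IMR32 cell binding with [³H]-epibatidine; six-point dose–response curve in triplicate, values averaged.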

[9] = Plasma concentration in Sprague-Dawley rat at 5 mg/kg, sc after 1 hr; format: ADME, organism-based; parameters: dose 5 mg/kg, route subcutaneous; how it was run: as §1
[10] = Intrinsic clearance in human liver microsomes at 1 uM at pH 7.4 after 30 mins; format: ADME, Microsome
How it was run: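 Pooled liver microsomes in phosphate buffer pH 7.4, 1 μM substrate; sampled at 30 min.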

[11] = Ratio of drug level in brain to plasma in Sprague-Dawley rat at 5 mg/kg, sc after 1 hr; format: ADME, organism-based; parameters: dose 5 mg/kg, route subcutaneous
How it was run: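 Male Sprague-Dawley rats (n = 3) received a single subcutaneous dose of 5 mg/kg. Brain, plasma and CSF drug levels were assessed 1 h post dose, and the brain level was expressed relative to the plasma level.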

[12] = Aqueous solubility of the compound; format: physicochemical; details: buffer

Neuronal acetylcholine receptor subunit alpha-7 (Rattus norvegicus), sequence (Q05941 whole entry): as the sequence (Q05941 whole entry) above

Structure (SMILES)	Activity [1] [%]	Ki [2] [nM]	IC50 [3] [nM]	other results
O=C(Oc1ccc(Oc2ccccc2)cc1)N1CCN2CCC1CC2	241	212		
CN1CCCN(C(=O)Oc2ccc(Br)cc2)CC1	10	> 5710		
O=C(Oc1ccc(-c2cccnc2)cc1)N1CCN2CCC1CC2	189	203	> 5000	
O=C(Oc1ccccc1Br)N1CCN2CCC1CC2		725		
O=C(Oc1ccc(Br)cc1)N1CCN2CCC1CC2 [SSR180711]	158		> 5000	concentration at 1 h [4]: 5460 ng/g; concentration at 1 h [5]: 774 nM; inhibition at 10 µM (hERG (KCNH2)): 46%; IC50 [6]: > 3160 nM; logD [7]: 2.1; IC50 [8]: > 6480 nM; concentration at 1 h [9]: 648 ng/mL; CLint scaled at 1 µM [10]: < 6.8 mL/min/kg; Kp at 1 h [11]: 9.1; solubility [12]: > 65 µg/mL
Cc1ccc(OC(=O)N2CCN3CCC2CC3)cc1	202	178		
COc1ccc(OC(=O)N2CCN3CCC2CC3)cc1	126	201		
S=C(Oc1ccccc1)N1CCN2CCC1CC2	28	749		
O=C(Oc1ccc(Br)c(Cl)c1)N1CCN2CCC1CC2	203	33	7120	IC50 [8]: 2090 nM
O=C(Oc1cccc(Cl)c1)N1CCN2CCC1CC2	77	32	3500	
C[C@@H]1CN(C(=O)Oc2ccc(Br)cc2)CCN1	< 0.1	> 5000		
O=C(Oc1ccc(Br)cc1)N1CCCN2CCC1CC2	27	383	> 10000	
O=C(Oc1ccc(-c2ccccn2)cc1)N1CCN2CCC1CC2	174	354		
Cc1cc(OC(=O)N2CCN3CCC2CC3)ccc1Br	83	50	7220	IC50 [8]: 4020 nM
O=C(Nc1ccc(Br)cc1)N1CCN2CCC1CC2		328		
O=C(Oc1cccc(Oc2ccccc2)c1)N1CCN2CCC1CC2	40	13		
O=C(Cc1ccc(Br)cc1)N1CCN2CCC1CC2	1.7	> 5000		
C[C@@H]1CN(C(=O)Oc2ccc(Br)cc2)[C@@H](C)CN1		> 5000		
O=C(c1ccccc1)c1cccc(OC(=O)N2CCN3CCC2CC3)c1	98	11	2610	
O=S(=O)(c1ccc(Br)cc1)N1CCN2CCC1CC2		> 4720		
O=C(Oc1ccc(Cl)c(F)c1)N1CCN2CCC1CC2	110	86	6980	IC50 [8]: 9960 nM

Structure (SMILES)	Activity [1] [%]	Ki [2] [nM]	IC50 [3] [nM]	other results
O=C(c1ccccc1)c1ccc(OC(=O)N2CCN3CCC2CC3)cc1	35	95		
O=C(Oc1ccc(Cl)c(Cl)c1)N1CCN2CCC1CC2	195	31		
O=C(Oc1cccc(Br)c1)N1CCN2CCC1CC2	70	9.5		
O=C(c1ccccc1)c1cc(OC(=O)N2CCN3CCC2CC3)ccc1Br	201	16	2040	IC50 [8]: 1390 nM
O=C(Oc1cccc(-c2ccccc2)c1)N1CCN2CCC1CC2	9	9		
O=C(Oc1ccc(F)cc1)N1CCN2CCC1CC2	100	537	1780	
C[C@@H]1CN(C(=O)Oc2ccc(Br)cc2)C[C@H](C)N1	< 0.1	> 5000		
O=C(OCc1ccccc1)N1CCN2CCC1CC2		3350		
O=C(Nc1ccc(Br)cc1)OC1CN2CCC1C2 (configuration not stated) [QUINUCLIDINE CARBAMATE]	90			
COc1cccc(OC(=O)N2CCN3CCC2CC3)c1	26	79		
O=C(Oc1ccc2ccccc2c1)N1CCN2CCC1CC2	175	23	9880	concentration at 1 h [4]: 5290 ng/g; concentration at 1 h [5]: 343 nM; inhibition at 10 µM (hERG (KCNH2)): 8%; IC50 [6]: > 3160 nM; logD [7]: 2.3; IC50 [8]: 4910 nM; concentration at 1 h [9]: 463 ng/mL; CLint scaled at 1 µM [10]: 12 mL/min/kg; Kp at 1 h [11]: 11.6; solubility [12]: > 65 µg/mL
O=C(Oc1ccccc1)N1CCN2CCC1CC2	99	739	1040	
O=C(Oc1ccc(Br)cc1)N1CCN2CCC(CC2)C1		763	> 10000	
O=c1c(Br)ccc2n1C[C@@H]1CNC[C@H]2C1				IC50 [8]: 15.6 nM
O=C(Oc1ccc(-c2ccncc2)cc1)N1CCN2CCC1CC2	191	207		
O=C(Oc1ccc(-c2ccccc2)cc1)N1CCN2CCC1CC2	111	215		
Cc1cccc(OC(=O)N2CCN3CCC2CC3)c1	46	25		
O=C(Oc1ccc(Cl)cc1)N1CCN2CCC1CC2	145	79	> 5000	IC50 [8]: > 5000 nM
O=C(Oc1cccc(F)c1)N1CCN2CCC1CC2	47	35	1060	
O=C(Oc1ccccc1Cl)N1CCN2CCC1CC2		868		
